Measurements as given in ChEMBL document CHEMBL1764974, “The discovery of phthalazinone-based human H1 and H3 single-ligand antagonists suitable for intranasal administration for the treatment of allergic rhinitis” (J Med Chem, 2011).
The source made the active and inactive calls. The calls are words filed in the database; no cut-off is given here.

Experiments:
Histamine H1 receptor [1] = target: T1, Histamine H1 receptor (Homo sapiens, UniProt P35367); assay: Antagonist activity at human recombinant histamine H1 receptor expressed in intact CHO cells assessed as inhibition of histamine-induced cellular calcium mobilization by FLIPR assay; type: functional, cell-based
T1 sequence (P35367 whole entry): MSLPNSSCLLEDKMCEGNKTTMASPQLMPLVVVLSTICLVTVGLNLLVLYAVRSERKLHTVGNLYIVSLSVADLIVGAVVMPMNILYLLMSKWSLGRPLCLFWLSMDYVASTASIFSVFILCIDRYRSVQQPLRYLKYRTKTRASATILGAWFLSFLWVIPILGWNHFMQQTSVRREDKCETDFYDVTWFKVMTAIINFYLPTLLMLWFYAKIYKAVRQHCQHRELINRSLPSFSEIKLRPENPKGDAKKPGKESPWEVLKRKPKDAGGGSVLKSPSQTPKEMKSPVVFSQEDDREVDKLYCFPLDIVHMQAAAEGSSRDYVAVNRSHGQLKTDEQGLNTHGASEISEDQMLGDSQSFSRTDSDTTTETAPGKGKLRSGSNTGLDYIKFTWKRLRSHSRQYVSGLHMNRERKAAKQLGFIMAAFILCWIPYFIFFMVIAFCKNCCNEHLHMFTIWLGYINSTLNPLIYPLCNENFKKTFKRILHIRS
In short: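 Human recombinant H1 receptor in intact CHO cells; inhibition of agonist-induced calcium mobilization read with Fluo-4AM in FLIPR. EC50 came from a four-parameter logistic fit, and pA2 = log(DR−1) − log[B], where DR is the EC50 ratio versus control.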

Histamine H3 receptor = Histamine H3 receptor (Homo sapiens, UniProt Q9Y5N1); assay: Antagonist activity at human recombinant histamine H3 receptor expressed in CHO cells assessed as inhibition of histamine-induced GTP-gammaS binding; type: functional, cell-based
Chain of Histamine H3 receptor (Q9Y5N1 whole entry): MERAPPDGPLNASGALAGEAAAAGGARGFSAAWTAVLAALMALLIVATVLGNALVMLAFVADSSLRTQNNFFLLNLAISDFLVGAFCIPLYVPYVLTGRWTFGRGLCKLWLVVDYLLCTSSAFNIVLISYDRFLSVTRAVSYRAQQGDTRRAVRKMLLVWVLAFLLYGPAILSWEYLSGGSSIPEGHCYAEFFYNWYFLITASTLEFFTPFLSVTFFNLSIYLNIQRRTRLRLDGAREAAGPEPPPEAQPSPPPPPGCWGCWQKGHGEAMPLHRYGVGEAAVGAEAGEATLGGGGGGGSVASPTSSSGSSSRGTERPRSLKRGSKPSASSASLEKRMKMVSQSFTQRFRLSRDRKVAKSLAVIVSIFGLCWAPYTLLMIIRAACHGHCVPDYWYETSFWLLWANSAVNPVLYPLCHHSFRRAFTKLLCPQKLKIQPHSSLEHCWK
In short: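 Membranes from CHO cells transfected with cloned human H3 receptor; reduction of histamine-stimulated GTPγS binding, detected by scintillation proximity.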

[2] = target: T2, Alpha-1A adrenergic receptor (Homo sapiens, UniProt P35348); assay: Binding affinity to human adrenergic alpha1A receptor expressed in rat intact fibroblasts
T2 sequence (P35348 whole entry): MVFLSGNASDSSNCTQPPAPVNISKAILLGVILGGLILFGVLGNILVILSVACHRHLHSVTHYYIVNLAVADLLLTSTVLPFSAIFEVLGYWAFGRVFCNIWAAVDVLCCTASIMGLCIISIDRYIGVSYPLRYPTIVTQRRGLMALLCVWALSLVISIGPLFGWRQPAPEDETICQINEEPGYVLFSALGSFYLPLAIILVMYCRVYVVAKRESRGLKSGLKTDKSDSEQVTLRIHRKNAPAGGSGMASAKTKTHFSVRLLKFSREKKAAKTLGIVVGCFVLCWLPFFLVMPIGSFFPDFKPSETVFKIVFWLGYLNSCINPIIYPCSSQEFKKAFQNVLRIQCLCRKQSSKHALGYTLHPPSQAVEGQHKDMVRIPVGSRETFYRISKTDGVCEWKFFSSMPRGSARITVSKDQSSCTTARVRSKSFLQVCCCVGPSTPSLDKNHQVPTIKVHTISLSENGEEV

[3] = target: T3, Alpha-1B adrenergic receptor (Homo sapiens, UniProt P35368); assay: Binding affinity to human adrenergic Alpha-1B receptor expressed in rat intact fibroblasts
T3 sequence (P35368 whole entry): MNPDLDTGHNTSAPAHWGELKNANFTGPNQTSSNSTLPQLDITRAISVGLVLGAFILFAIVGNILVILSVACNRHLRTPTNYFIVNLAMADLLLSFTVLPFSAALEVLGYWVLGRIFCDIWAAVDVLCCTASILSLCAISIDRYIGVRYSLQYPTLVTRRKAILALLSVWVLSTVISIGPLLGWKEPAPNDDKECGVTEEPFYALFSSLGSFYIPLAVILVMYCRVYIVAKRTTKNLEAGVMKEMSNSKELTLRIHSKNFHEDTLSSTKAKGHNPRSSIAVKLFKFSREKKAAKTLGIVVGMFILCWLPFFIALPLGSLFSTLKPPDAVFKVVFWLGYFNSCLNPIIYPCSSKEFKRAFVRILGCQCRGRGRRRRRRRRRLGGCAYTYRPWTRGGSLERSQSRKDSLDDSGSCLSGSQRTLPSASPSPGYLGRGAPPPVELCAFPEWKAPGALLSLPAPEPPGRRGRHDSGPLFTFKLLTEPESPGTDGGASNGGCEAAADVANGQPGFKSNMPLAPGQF
In short: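 Plate-based calcium imaging in intact Rat1 fibroblasts expressing the human α1B adrenoceptor.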

Histamine H1 receptor [4] = target: T1, Histamine H1 receptor; assay: Antagonist activity at human recombinant histamine H1 receptor expressed in intact CHO cells assessed as inhibition of histamine-induced cellular calcium mobilization at 100 nM after 30 mins by FLIPR assay; type: functional, cell-based; details: read-out: pA2 (converted)
In short: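 Intact CHO cells expressing recombinant human H1; Fluo-4AM calcium dye read on FLIPR. Histamine concentration-response curves run without or with antagonist at a single 100 nM, 30 min incubation. EC50 from four-parameter logistic fit; pA2 = log(DR-1) - log[B], DR being EC50 with antagonist over control EC50.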

Histamine H1 receptor [5] = target: T1, Histamine H1 receptor; assay: Antagonist activity at human recombinant histamine H1 receptor expressed in intact CHO cells assessed as inhibition of histamine-induced cellular calcium mobilization at 100 nM incubated for 30 mins measured after washout followed by repeat histamine challenge at intervals of 90 and 270 mins by FLIPR assay; type: functional, cell-based
[6] = Solubility of the compound in phosphate buffered saline at pH 5; type: physicochemical
[7] = Lipophilicity, log D of the compound; type: physicochemical; details: octanol/water
[8] = target: T4, Voltage-gated inwardly rectifying potassium channel KCNH2 (Homo sapiens, UniProt Q12809); assay: Displacement of labeled dofetilide human ERG
T4 sequence (Q12809 whole entry): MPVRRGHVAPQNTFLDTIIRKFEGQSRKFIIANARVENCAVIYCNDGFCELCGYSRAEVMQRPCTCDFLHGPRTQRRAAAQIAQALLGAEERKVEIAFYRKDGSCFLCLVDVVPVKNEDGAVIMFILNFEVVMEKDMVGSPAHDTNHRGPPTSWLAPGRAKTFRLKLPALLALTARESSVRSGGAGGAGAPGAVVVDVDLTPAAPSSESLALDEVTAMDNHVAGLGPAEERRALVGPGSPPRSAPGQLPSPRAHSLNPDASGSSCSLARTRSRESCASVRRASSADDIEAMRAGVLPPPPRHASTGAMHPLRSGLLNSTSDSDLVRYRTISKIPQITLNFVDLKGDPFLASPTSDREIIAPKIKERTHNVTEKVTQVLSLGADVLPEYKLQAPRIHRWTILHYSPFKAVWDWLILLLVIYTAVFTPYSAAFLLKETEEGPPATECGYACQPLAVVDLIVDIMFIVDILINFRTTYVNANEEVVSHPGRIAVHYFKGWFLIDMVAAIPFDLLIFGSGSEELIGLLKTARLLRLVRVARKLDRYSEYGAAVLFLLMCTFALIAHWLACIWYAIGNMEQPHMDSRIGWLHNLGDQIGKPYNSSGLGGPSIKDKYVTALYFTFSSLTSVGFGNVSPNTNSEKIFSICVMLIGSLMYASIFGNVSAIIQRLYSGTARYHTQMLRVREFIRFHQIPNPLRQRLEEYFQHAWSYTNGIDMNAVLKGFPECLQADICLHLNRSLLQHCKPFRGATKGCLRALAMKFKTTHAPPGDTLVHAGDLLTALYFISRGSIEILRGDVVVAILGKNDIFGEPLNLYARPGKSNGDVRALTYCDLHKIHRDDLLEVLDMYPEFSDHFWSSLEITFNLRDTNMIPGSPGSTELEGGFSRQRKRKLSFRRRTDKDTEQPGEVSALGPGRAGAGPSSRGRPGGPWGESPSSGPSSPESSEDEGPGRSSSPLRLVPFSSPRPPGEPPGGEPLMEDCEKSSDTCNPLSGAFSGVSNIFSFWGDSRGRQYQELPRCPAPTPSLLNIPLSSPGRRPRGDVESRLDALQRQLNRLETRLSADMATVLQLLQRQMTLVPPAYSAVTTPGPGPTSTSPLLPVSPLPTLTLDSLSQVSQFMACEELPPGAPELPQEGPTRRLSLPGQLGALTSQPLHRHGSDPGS

Histamine H2 receptor = Histamine H2 receptor (Homo sapiens, UniProt P25021); assay: Binding affinity to human histamine H2 receptor
Chain of Histamine H2 receptor (P25021 whole entry): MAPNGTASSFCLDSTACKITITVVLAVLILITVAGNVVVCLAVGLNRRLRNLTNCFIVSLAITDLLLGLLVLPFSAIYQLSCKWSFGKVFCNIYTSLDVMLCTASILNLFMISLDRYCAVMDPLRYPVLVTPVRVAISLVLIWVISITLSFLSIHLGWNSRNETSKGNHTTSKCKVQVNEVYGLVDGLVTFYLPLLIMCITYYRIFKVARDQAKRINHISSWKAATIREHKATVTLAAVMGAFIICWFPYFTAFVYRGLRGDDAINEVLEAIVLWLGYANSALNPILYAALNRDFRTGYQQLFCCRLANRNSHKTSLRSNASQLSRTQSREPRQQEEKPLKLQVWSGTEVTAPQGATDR

Histamine H4 receptor = Histamine H4 receptor (Homo sapiens, UniProt Q9H3N8); assay: Binding affinity to human histamine H4 receptor
Chain of Histamine H4 receptor (Q9H3N8 whole entry): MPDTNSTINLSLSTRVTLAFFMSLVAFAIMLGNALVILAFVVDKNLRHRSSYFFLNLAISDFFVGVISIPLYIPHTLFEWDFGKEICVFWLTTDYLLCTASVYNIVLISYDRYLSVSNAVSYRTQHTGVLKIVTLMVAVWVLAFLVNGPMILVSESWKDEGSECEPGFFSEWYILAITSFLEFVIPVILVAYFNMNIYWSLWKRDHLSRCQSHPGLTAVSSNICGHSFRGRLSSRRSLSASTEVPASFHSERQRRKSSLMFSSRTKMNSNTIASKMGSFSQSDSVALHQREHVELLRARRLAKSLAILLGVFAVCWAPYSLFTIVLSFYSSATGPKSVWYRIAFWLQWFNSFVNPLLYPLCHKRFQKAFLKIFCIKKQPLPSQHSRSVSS

[9] = target: T4, Voltage-gated inwardly rectifying potassium channel KCNH2; assay: Inhibition of human ERG by patch clamp assay
Heart = assay: Cardiotoxicity in rabbit heart assessed as induction of QT interval prolongation; type: toxicity, tissue-based, Oryctolagus cuniculus
Liver microsomes [10] = assay: Metabolic stability in human liver microsomes; type: ADME, Microsome
Hepatocyte = assay: Metabolic stability in human hepatocytes; type: ADME, cell-based
Liver microsomes [11] = assay: Metabolic stability in rat liver microsomes; type: ADME, Microsome
Liver = assay: Metabolic stability in dog liver microsomes; type: ADME, Canis lupus familiaris, Microsome
[12] = Clearance in CD rat at 3 mg/kg, po and 1 mg/kg, iv; type: ADME, organism-based; details: in vivo
In short: (§1)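 Male CD rats dosed 3.0 mg/kg po and 1.0 mg/kg iv, groups of 3 or 7 animals. Clearance, Vss, t1/2 and F are reported with ranges, and clearance is also expressed as % of liver blood flow.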

[13] = Clearance in Beagle dog at 3 mg/kg, po and 1 mg/kg, iv; type: ADME, organism-based, Canis lupus familiaris; details: in vivo
In short: (§2)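 Male Beagle dogs (n = 3) dosed 3.0 mg/kg po and 1.0 mg/kg iv. Clearance, Vss, t1/2 and F are given with ranges, and clearance as % of liver blood flow. Unchanged drug excreted in urine was measured over 24 h.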

[14] = Volume of distribution at steady state in CD rat at 3 mg/kg, po and 1 mg/kg, iv; type: ADME, organism-based; details: in vivo, read-out: Vdss; in short: as §1
[15] = Volume of distribution at steady state in Beagle dog at 3 mg/kg, po and 1 mg/kg, iv; type: ADME, organism-based, Canis lupus familiaris; details: in vivo, read-out: Vdss; in short: as §2
[16] = Half life in CD rat at 3 mg/kg, po and 1 mg/kg, iv; type: ADME, organism-based; details: in vivo; in short: as §1
[17] = Half life in Beagle dog at 3 mg/kg, po and 1 mg/kg, iv; type: ADME, organism-based, Canis lupus familiaris; details: in vivo; in short: as §2
Rattus norvegicus = assay: Liver blood flow in CD rat at 3 mg/kg, po and 1 mg/kg, iv; type: ADME, organism-based; details: in vivo; in short: as §1
Canis familiaris = assay: Liver blood flow in Beagle dog at 3 mg/kg, po and 1 mg/kg, iv; type: ADME, organism-based, Canis lupus familiaris; details: in vivo; in short: as §2
[18] = Oral bioavailability in CD rat at 3 mg/kg; type: ADME, organism-based; details: in vivo; in short: as §1
[19] = Oral bioavailability in Beagle dog at 3 mg/kg; type: ADME, organism-based, Canis lupus familiaris; details: in vivo; in short: as §2
[20] = Unchanged drug level in Beagle dog urine at 3 mg/kg, po and 1 mg/kg, iv after 24 hrs; type: ADME, organism-based, Canis lupus familiaris; details: read-out: Activity; in short: as §2
[21] = Ratio of drug level in brain to blood in CD rat at 1 mg/kg, iv; type: ADME, organism-based; set-up: dose 1 mg/kg, route intravenous; details: read-out: BBR
Cytochrome P450 2D6 = Cytochrome P450 2D6 (Homo sapiens, UniProt P10635); assay: Inhibition of CYP2D6; type: ADME
Chain of Cytochrome P450 2D6 (P10635 whole entry): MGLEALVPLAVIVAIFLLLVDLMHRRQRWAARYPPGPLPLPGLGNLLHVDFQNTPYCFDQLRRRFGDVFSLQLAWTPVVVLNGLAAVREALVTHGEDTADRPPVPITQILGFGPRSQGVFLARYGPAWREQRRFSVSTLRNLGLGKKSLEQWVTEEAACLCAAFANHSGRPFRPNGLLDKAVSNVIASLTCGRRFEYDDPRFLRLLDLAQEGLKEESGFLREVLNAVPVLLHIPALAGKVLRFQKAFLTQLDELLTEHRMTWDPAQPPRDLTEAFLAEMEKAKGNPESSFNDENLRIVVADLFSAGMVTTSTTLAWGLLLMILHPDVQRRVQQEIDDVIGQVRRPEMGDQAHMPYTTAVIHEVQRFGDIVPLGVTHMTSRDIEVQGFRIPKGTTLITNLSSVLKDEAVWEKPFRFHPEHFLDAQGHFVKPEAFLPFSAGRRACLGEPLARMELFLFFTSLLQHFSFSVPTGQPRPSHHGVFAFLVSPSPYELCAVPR

Cytochrome P450 1A2 = target: T5, Cytochrome P450 1A2 (Homo sapiens, UniProt P05177); assay: Inhibition of CYP1A2; type: ADME
T5 sequence (P05177 whole entry): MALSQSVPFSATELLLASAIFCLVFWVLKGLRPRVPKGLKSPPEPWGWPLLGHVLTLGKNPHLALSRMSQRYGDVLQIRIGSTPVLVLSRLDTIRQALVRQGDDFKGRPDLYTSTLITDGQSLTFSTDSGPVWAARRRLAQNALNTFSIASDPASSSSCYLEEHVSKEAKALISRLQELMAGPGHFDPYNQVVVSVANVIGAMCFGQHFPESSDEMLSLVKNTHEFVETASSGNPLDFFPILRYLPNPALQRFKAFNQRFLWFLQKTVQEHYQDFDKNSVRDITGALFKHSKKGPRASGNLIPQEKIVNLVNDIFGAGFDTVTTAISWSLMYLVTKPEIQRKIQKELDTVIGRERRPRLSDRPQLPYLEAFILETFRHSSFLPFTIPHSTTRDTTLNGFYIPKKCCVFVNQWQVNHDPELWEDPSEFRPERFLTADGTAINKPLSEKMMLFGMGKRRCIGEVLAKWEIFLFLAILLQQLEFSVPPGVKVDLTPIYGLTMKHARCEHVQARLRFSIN

Cytochrome P450 2C9 = Cytochrome P450 2C9 (Homo sapiens, UniProt P11712); assay: Inhibition of CYP2C9; type: ADME
Chain of Cytochrome P450 2C9 (P11712 whole entry): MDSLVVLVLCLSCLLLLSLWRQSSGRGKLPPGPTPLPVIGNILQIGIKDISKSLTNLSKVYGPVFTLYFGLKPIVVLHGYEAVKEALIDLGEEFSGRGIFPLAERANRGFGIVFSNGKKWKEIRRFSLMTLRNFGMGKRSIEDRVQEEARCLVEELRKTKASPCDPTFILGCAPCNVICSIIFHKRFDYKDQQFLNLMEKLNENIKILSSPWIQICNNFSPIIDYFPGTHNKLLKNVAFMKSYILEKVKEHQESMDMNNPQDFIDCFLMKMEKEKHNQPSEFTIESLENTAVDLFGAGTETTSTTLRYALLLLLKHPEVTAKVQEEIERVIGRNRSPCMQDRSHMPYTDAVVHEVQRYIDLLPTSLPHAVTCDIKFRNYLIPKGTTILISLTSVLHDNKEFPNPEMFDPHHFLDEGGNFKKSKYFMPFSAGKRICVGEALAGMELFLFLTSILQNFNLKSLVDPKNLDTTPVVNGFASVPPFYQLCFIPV

Cytochrome P450 2C19 = Cytochrome P450 2C19 (Homo sapiens, UniProt P33261); assay: Inhibition of CYP2C19; type: ADME
Chain of Cytochrome P450 2C19 (P33261 whole entry): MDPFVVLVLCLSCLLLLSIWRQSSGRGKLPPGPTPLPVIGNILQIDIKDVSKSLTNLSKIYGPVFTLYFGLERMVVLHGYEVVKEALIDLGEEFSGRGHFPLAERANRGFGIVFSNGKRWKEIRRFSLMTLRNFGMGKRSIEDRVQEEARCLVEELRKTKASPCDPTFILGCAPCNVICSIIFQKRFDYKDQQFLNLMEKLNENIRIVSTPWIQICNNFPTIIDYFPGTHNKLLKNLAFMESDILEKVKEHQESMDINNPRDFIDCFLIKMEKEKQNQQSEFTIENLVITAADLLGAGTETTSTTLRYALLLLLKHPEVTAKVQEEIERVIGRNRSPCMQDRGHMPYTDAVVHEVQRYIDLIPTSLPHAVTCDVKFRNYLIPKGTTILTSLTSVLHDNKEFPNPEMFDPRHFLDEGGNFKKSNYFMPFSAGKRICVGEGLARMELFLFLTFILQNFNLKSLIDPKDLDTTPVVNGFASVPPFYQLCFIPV

Cytochrome P450 3A4 = Cytochrome P450 3A4 (Homo sapiens, UniProt P08684); assay: Inhibition of CYP3A4; type: ADME
Chain of Cytochrome P450 3A4 (P08684 whole entry): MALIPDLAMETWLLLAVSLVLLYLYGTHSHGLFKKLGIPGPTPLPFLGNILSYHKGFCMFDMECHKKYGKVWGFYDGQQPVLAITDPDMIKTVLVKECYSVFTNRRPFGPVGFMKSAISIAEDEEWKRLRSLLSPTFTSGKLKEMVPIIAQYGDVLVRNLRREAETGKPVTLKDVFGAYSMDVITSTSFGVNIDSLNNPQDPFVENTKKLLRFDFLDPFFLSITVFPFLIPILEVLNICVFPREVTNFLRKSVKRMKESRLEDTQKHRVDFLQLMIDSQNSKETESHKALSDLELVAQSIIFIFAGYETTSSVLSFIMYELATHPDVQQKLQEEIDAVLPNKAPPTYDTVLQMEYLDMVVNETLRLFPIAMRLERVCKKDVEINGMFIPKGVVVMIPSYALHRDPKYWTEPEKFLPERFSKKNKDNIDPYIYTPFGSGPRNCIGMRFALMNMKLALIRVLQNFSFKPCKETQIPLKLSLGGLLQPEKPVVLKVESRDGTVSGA

Cavia porcellus = assay: Antiallergic rhinitis activity in conscious guinea pig assessed as duration of inhibition of histamine-induced nasal congestion at 0.1 to 1 mg/ml administered intranasally; type: functional

O=c1c2ccccc2c(Cc2ccc(Cl)cc2)nn1C[C@H]1CCCN1CCCCCc1ccc(OCCCN2CCCCCC2)cc1
Ki (Histamine H1 receptor [1]): 12.6 nM | Ki (Histamine H3 receptor): 0.398 nM | Ki [2]: 25.1 nM | Ki [3]: 50.1 nM | Kb (Histamine H1 receptor [4]): 1.26 nM | inhibition (Histamine H1 receptor [5]): Active

COc1ccc(Cc2nn(C[C@H]3CCCN3CCCCc3ccc(OCCCN4CCCCCC4)cc3)c(=O)c3ccccc23)cc1
Ki (Histamine H1 receptor [1]): 7.94 nM | Ki (Histamine H3 receptor): 0.316 nM | Ki [2]: 63.1 nM | Ki [3]: 50.1 nM | Kb (Histamine H1 receptor [4]): 1.26 nM | inhibition (Histamine H1 receptor [5]): Active

O.O=S(=O)(O)c1cccc2c(S(=O)(=O)O)cccc12.O=c1c2ccccc2c(Cc2ccc(Cl)cc2)nn1C[C@H]1CCCN1CCCCc1ccc(OCCCN2CCCCCC2)cc1
solubility [6]: 20 µg/mL | logD [7]: 3

O=c1c2ccccc2c(Cc2ccc(Cl)cc2)nn1C[C@H]1CCCN1CCCCc1ccc(OCCCN2CCCCCC2)cc1 [GSK-1004723]
Ki (Histamine H1 receptor [1]): 10 nM | Ki [2]: 39.8 nM | Ki [3]: 31.6 nM | Kb (Histamine H1 receptor [4]): 0.794 nM | IC50 [8]: 50.1 nM | IC50 (Histamine H2 receptor): 10 µM | IC50 (Histamine H4 receptor): 10 µM | inhibition (INH) [9]: Active | Activity (Heart): Non-toxic | Stability (Liver microsomes [10]): Stable | Stability (Hepatocyte): Unstable | Stability (Liver microsomes [11]): Stable | Stability (Liver): Stable | clearance [12]: 30 mL/min/kg | clearance [13]: 27 mL/min/kg | Vd [14]: 3.9 L/kg | Vd [15]: 22 L/kg | half-life [16]: 132 min | half-life [17]: 564 min | LBF (Rattus norvegicus): 35% | LBF (Canis familiaris): 87% | bioavailability [18]: 4% | bioavailability [19]: 19% | dose excreted at 24 h [20]: < 1% | Kp [21]: 0.6 | IC50 (Cytochrome P450 2D6): 40 nM | IC50 (Cytochrome P450 1A2): > 3 µM | IC50 (Cytochrome P450 2C9): > 3 µM | IC50 (Cytochrome P450 2C19): > 3 µM | IC50 (Cytochrome P450 3A4): 300 nM | Time (Cavia porcellus): 72 h
